# High-throughput results (PubChem)
# OXTR potentiator = potentiators of human oxytocin receptor; P30559; CHO-OTR cells, Fluo-8 calcium fluorescence, potentiator mode; 0% = oxytocin EC15, 100% = EC100; activation, % at 3 µM; 320,000 tested, 0.061% active;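 active means activation above that plate's cutoff, the mean activation of tested compounds plus 3 SD, cut at about 6.6% in these data, passing the limit was not always enough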;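 further: 100% uses oxytocin at 75 nM as the full agonist control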
#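 Dosing: Single dose, 3.0 µM nominal final compound concentration | Material: Human OTR in CHO cells | Technique: Kinetic Fluo-8 calcium fluorescence | Benchmarks: EC15 oxytocin alone as 0%, 75 nM oxytocin as 100% | Probe or stimulus: Oxytocin at about EC15, sub-maximal agonist stimulus | Incubation: Compound 6 min at room temperature before oxytocin, 100 s read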
# OXTR ag = activates the human oxytocin receptor; 320,000 tested, 0.32% active; P30559; activation, % at 3 µM; CHO-OTR cells, Fluo-8 calcium fluorescence; normalized: DMSO 0%, oxytocin 100%;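 active means activation above the mean of all tested compounds plus 3 SD, cutoff set per screening run, cut at about 20% in these data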;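 further: peak over basal fluorescence ratio from a 100 s FLIPR kinetic read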
# TAAR1 antagonist = human TAAR1 antagonism | Q96RJ0 | 360,000 tested, 1.5% active | AID 624466 | CHO RD-HGA16 TAAR1, Fluo-8 calcium fluorescence, antagonist | inhibition, % at 3 µM;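 active means inhibition above a per-plate cutoff, the mean inhibition of test compounds on that plate plus 3 SD, cut at about 49% in these data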;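 further: 0% = DMSO plus EC80 beta-PEA response and 100% = DMSO alone without agonist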
# Target sequence (Q96RJ0 whole entry, looked up): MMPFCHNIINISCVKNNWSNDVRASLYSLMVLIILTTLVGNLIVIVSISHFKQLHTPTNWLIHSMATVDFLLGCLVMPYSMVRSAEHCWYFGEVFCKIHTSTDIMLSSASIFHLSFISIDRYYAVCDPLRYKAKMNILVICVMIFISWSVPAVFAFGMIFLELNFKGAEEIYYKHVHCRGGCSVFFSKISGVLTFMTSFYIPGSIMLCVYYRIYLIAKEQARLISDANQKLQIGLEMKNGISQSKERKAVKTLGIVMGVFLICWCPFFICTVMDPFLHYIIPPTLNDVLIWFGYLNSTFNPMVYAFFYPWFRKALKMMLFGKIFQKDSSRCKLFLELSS
#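 Test system – hTAAR1-expressing CHO RD-HGA16 cells, Gα16-coupled · Reagent – β-PEA at EC80 concentration, post-compound challenge · Compound dosing – 3 µM, single point · Timing – 140 s kinetic read after compound, 140 s after agonist · Detection – Fluo-8 intracellular calcium dye fluorescence, real-time kinetic reads · Control set – DMSO and EC80 PEA controls · Repeats – n of 1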
# V1aR counter = counter-screen for oxytocin receptor agonists: human V1a receptor agonists; AID 2797; 320,000 tested, 0.25% active; CHO-V1R cells, Fluo-8 calcium fluorescence, agonist mode; 0% DMSO, 100% 3 nM vasopressin; activation, % at 3 µM; P37288;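 active means activation above the mean activation of all tested compounds plus 3 SD, per screening run, cut at about 20% in these data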;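 further: signal is peak over basal fluorescence ratio across a 100 second FLIPR read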
# TAAR1 agonist = agonists of human TAAR1 | Q96RJ0 | CHO RD-HGA16 TAAR1, Fluo-8 calcium fluorescence; vehicle wells 0%, saturating PEA agonist 100% | activation, % at 3 µM | 360,000 tested, 0.99% active | AID 624467;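 active means activation above the mean activation of all test compounds in the run plus 3 SD, cut at about 38% in these data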
#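 Benchmarks: low control DMSO, high control PEA (EC100); System: CHO RD-HGA16 cells carrying human TAAR1 plus Gα16; Detection: Fluo-8 fluorescence, 5 s baseline then 140 s kinetic read; Schedule: 17-24 h plating, Fluo-8 75 min 37 °C, 30 min RT; Read-out basis: % activation from peak over basal fluorescence ratio, DMSO-to-PEA scaled.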
# nonsel antag count = nonselective antagonist in TAAR1 antagonist counter-screen; 2,400 tested, 77% active; counterscreen cell line, calcium fluorescence, antagonist mode; AID 651780; inhibition, % at 3 µM; shares compounds with TAAR1 antagonist; in the data active means inhibition above about 22%;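 further: CHO-Ga16 host cells stimulated with ATP at an EC80 level; 0% = agonist EC80 plus vehicle and 100% = vehicle without agonist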
# TAAR1 ant conf = confirmation of human TAAR1 antagonists; shares compounds with TAAR1 antagonist; TAAR1-expressing cells, fluorescence antagonist read-out; inhibition, % at 3 µM; 2,400 tested, 40% active; in the data active means inhibition above about 49%;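 further: CHO-Ga16 host cells challenged with agonist PEA near its EC80; 0% = agonist at EC80 plus vehicle and 100% = vehicle with no agonist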
# Ga16 ag counter = counter-screen for TAAR1 antagonists: nonselective Ga16 agonists. shares compounds with TAAR1 antagonist. Ga16-expressing cells, calcium fluorescence, agonist counterscreen. activation, % at 3 µM. 2,400 tested, 18% active; in the data active means activation above about 12%;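 further: 0% = vehicle wells and 100% = saturating stimulus response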
# TAAR1 ag counter = activates human TAAR1 in antagonist counter-screen; shares compounds with TAAR1 antagonist; 2,400 tested, 2% active; hTAAR1 cell line, fluorescence activation, agonist mode; AID 651955; activation, % at 3 µM; in the data active means activation above about 37%;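 further: CHO cells stably expressing TAAR1 with calcium dye readout; 0% = DMSO vehicle and 100% = full agonist response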
# * marks the source's active call; other numbers are inactive results; x = not tested or not shown. Shown are actives, neighbours in structure and some others; about 2.3% of the full set was active somewhere.
SMILES,OXTR potentiator,OXTR ag,TAAR1 antagonist,V1aR counter,TAAR1 agonist,nonsel antag count,TAAR1 ant conf,Ga16 ag counter,TAAR1 ag counter
O=C(OCC(=O)c1ccc[nH]1)c1ccc(Br)cc1,-8,9,1,7,7,x,x,x,x
COc1ccc2nc(NC(=O)c3ccccc3[N+](=O)[O-])sc2c1,-4,4,4,0,-1,x,x,x,x
Cn1c(/C=C(\C#N)C(N)=S)ccc1-c1ccc(Br)cc1,x,x,67*,x,10,25*,39,6,15
O=[N+]([O-])c1ccc(O)c(CSc2nnnn2-c2ccccc2)c1,-17,16,11,11,6,x,x,x,x
O=C(Nc1nc2ccccc2[nH]1)C1CCN(C(=O)c2ccc(F)cc2)CC1,-4,0,-9,1,1,x,x,x,x
COc1ccccc1N(CC(=O)NCCSCc1ccccc1)S(C)(=O)=O,-6,0,-14,1,9,x,x,x,x
O=C(Nc1ccc(Cl)c(S(=O)(=O)N2CCOCC2)c1)c1ccc(OCC2CCCO2)cc1 (stereo not given),-31,11,x,13,x,x,x,x,x
S=C(NCCc1ccccc1)N1CCOCC1,-10,0,-2,1,2,x,x,x,x
Cc1ccccc1C(=O)N1CCN(c2ccc(NC(=O)c3ccc4c(c3)OCO4)cc2)CC1,-11,4,53*,7,12,27*,45,9,8
O=C(CSc1c(Cl)cccc1Cl)N1CCC(c2nc3ccccc3s2)CC1,-18,4,59*,4,18,44*,50*,12*,11
O=C(CCn1c(=O)oc2ccccc21)N(Cc1ccccc1)c1ccccc1,-8,-2,69*,1,3,23*,50*,6,5
CCOC(=O)C(Cc1ccc(NC(=O)/C(=C/c2ccccc2)NC(=O)c2ccccc2)cc1)N1C(=O)c2ccccc2C1=O (stereo not given),1,4,13,2,7,x,x,x,x
CCN(CC)S(=O)(=O)c1cc(NC(=O)c2ccc3c(c2)NC(=O)C(C)S3)ccc1C (stereo not given),-11,7,73*,10,16,41*,52*,13*,10
c1ccc(-c2nc3ccccc3nc2-c2ccc(CN3CCC(c4nc5ccccc5[nH]4)CC3)cc2)cc1,x,x,53*,x,17,34*,45,16*,35
CC(=O)Nc1cc(-c2ccccc2F)cn2c(-c3ccccc3)cnc12,x,x,68*,x,4,28*,47,10,14
C/C(=N\NC(=O)c1ccccc1OCCOc1ccccc1)c1ccccc1F,x,x,60*,x,1,5,33,3,9
COc1ccccc1N(C)S(=O)(=O)c1ccc(C(=O)N(C)Cc2ccc(OC(F)F)cc2)cc1,x,x,85*,x,15,45*,74*,13*,11
CCN(CC(=O)Nc1c(F)cccc1F)C(=O)c1ccc2ccccc2n1,4,0,-9,0,0,x,x,x,x
Cc1csc(N2CCN(c3cc4nc(-c5ccncc5)[nH]c4cc3Cl)CC2)n1,-3,3,58*,1,16,30*,39,10,9
COc1ccc(-c2cc(C(=O)Nc3cc(S(N)(=O)=O)ccc3C)c3ccccc3n2)cc1OC,-1,-1,31,-1,5,x,x,x,x
Cc1ccccc1C(=O)N1CCN(c2ccc(NC(=O)c3ccco3)cc2Cl)CC1,-9,8,52*,8,20,23*,37,9,7
Cc1ccc(-c2cc(C(=O)Nc3ccccc3C(N)=O)c3ccccc3n2)o1,-2,-1,66*,0,23,34*,54*,13*,12
